Test results published in ChEMBL document CHEMBL3352477 (ACS Med Chem Lett, 2015).

Experiments:
[1] = Inhibition of aurora (unknown origin) assessed as phosphorylation of histone H3; parameters: species or system Homo sapiens
[2] = system: HT-1080; test: Inhibition of human XBP1 splicing in human HT1080-CMV-XBP1-Luciferase cells assessed as luciferase signal by Promega Bright-Glo luciferase assay; format: functional
Summary of the method: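 HT1080 cells carried an XBP1–luciferase fusion that is in frame and expressed only from the spliced XBP1 transcript. Thapsigargin induced the UPR and activated IRE1α to drive splicing. The luciferase signal was quantified as the measure of cellular XBP1 splicing.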

[3] = target: Serine/threonine-protein kinase/endoribonuclease IRE1 (Homo sapiens, UniProt O75460); test: Inhibition of human IRE1alpha using 5'[6FAM]-GAGUCCGCAGCACUC-[BHQ1]3' substrate by biochemical fluorescence quenching assay
Chain of Serine/threonine-protein kinase/endoribonuclease IRE1 (O75460 whole entry, the tested form may be a part): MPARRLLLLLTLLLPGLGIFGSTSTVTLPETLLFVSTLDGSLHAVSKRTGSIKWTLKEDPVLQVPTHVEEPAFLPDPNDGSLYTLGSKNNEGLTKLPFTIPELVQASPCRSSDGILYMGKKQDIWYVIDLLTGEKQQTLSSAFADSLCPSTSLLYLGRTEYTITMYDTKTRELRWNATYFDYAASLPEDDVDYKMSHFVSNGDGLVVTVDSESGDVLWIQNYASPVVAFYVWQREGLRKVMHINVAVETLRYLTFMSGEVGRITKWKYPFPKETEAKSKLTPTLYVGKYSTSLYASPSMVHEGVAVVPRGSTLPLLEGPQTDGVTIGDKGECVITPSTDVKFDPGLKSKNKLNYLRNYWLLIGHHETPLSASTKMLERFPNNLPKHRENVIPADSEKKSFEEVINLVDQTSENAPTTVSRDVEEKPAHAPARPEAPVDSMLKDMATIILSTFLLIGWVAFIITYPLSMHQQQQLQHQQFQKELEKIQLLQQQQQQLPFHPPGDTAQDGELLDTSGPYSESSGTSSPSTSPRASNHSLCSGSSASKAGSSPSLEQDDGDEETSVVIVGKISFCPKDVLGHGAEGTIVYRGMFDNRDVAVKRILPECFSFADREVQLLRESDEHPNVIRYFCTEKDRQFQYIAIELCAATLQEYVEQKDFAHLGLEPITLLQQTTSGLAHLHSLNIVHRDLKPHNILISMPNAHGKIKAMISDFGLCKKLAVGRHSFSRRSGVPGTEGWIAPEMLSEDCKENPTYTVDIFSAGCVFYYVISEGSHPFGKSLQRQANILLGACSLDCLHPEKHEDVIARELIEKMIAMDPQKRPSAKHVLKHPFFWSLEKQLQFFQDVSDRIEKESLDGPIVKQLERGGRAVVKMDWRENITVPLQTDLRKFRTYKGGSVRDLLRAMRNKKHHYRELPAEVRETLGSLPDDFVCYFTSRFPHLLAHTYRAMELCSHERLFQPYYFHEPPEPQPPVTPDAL
Summary of the method: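 RNase activity of autophosphorylated IRE1α, read as cleavage of an XBP1 stem-loop RNA substrate. This format picks up inhibitors acting at either the kinase or the RNase domain.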

[4] = target: Mitogen-activated protein kinase 10 (Homo sapiens, UniProt P53779); test: Inhibition of human wild type JNK3 using biotinylated ATF2 substrate assessed as phosphorylation at thr53 on ATF2 by fluorescent plate reader
Chain of Mitogen-activated protein kinase 10 (P53779 whole entry): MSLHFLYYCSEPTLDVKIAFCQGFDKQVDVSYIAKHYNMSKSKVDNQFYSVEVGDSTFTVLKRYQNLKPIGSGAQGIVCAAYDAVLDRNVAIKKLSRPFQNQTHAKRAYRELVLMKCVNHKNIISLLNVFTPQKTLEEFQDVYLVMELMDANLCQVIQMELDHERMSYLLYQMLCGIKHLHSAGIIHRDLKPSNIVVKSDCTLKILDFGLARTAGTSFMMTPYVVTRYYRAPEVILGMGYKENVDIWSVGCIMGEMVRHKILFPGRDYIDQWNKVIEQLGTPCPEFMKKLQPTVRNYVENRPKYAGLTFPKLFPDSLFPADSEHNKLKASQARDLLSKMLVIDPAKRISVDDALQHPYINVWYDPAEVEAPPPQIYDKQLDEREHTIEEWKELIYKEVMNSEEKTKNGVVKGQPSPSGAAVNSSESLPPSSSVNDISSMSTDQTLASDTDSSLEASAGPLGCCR

| SMILES | IC50 [1] [nM] | IC50 [2] [nM] | IC50 [3] [nM] | IC50 [4] [nM] |
| --- | --- | --- | --- | --- |
| CN(C)CCNc1nccc(-c2cccnc2Oc2ccc(Nc3nc4ccccc4[nH]3)c3ccccc23)n1 | 16000 | 270 | 71 | 350 |
| Cc1cc(Nc2nc3ccccc3[nH]2)c2ccccc2c1Oc1ncccc1-c1ccnc(NCCN(C)C)n1 | > 50000 | 200 | 14 | 710 |
| CC(C)CCNc1nccc(-c2cccnc2Oc2ccc(Nc3nc4ccccc4[nH]3)c3ccccc23)n1 |  | 15000 | > 99000 | 32 |
| OCCNc1nccc(-c2cccnc2Oc2ccc(Nc3nc4ccccc4[nH]3)c3ccccc23)n1 |  | 870 | 170 | 12 |
| CN1CCCC(Nc2nccc(-c3cccnc3Oc3ccc(Nc4nc5ccccc5[nH]4)c4ccccc34)n2)C1 (centres undefined) |  | 310 | 29 | 5.5 |
| c1cnc(Oc2ccc(Nc3nc4ccccc4[nH]3)c3ccccc23)c(-c2ccnc(N[C@@H]3CCCNC3)n2)c1 |  | 570 | 51 | 14 |
| c1cnc(Oc2ccc(Nc3nc4ccccc4[nH]3)c3ccccc23)c(-c2ccnc(N[C@H]3CCCNC3)n2)c1 |  | 31 | 9.7 | 31 |
| N[C@H]1CC[C@H](Nc2nccc(-c3cccnc3Oc3ccc(Nc4nc5ccccc5[nH]4)c4ccccc34)n2)CC1 |  | 33 | 11 | 1.9 |
| N[C@H]1CC[C@@H](Nc2nccc(-c3cccnc3Oc3ccc(Nc4nc5ccccc5[nH]4)c4ccccc34)n2)CC1 |  | 340 | 43 | 7.5 |
| Cc1cc(Nc2nc3ccccc3[nH]2)c2ccccc2c1Oc1ncccc1-c1ccnc(N[C@H]2CC[C@H](N)CC2)n1 |  | 33 | 6.4 | 1.9 |
| Cc1cc(Nc2nc3ccccc3[nH]2)c2ccccc2c1Oc1ncccc1-c1ccnc(N[C@H]2CCCNC2)n1 |  | 13 | 5.1 | 20 |
| Cc1cc(Nc2nc3ccccc3o2)c2ccccc2c1Oc1ncccc1-c1ccnc(N[C@H]2CC[C@H](N)CC2)n1 |  | 51 | 14 | 7 |
| Cc1cc(NS(=O)(=O)c2ccccc2)c2ccccc2c1Oc1ncccc1-c1ccnc(N[C@H]2CC[C@H](N)CC2)n1 |  | 590 | 45 | 2200 |
| COc1ccccc1S(=O)(=O)Nc1cc(C)c(Oc2ncccc2-c2ccnc(N[C@H]3CC[C@H](N)CC3)n2)c2ccccc12 |  | 440 | 54 | 1200 |
| Cc1cc(NS(=O)(=O)c2ccccc2C#N)c2ccccc2c1Oc1ncccc1-c1ccnc(N[C@H]2CC[C@H](N)CC2)n1 |  | 62 | 12 | 400 |
| Cc1cc(NS(=O)(=O)c2ccccc2Cl)c2ccccc2c1Oc1ncccc1-c1ccnc(N[C@H]2CC[C@H](N)CC2)n1 |  | 42 | 14 | 1600 |
| Cc1ccc2c(NS(=O)(=O)c3ccccc3Cl)cccc2c1Oc1ncccc1-c1ccnc(N[C@H]2CC[C@H](N)CC2)n1 |  | 120 | 22 | 540 |
| Cc1ccc2c(NS(=O)(=O)c3ccccc3Cl)cccc2c1Oc1ncccc1-c1ccnc(N[C@H]2CCCNC2)n1 |  | 99 | 13 | 2500 |
| N[C@H]1CC[C@H](Nc2nccc(-c3cccnc3Oc3ccc(NS(=O)(=O)c4ccccc4Cl)c4ccccc34)n2)CC1 |  | 580 | 31 | 400 |
